From ChEMBL document CHEMBL4602675, “The Marine Natural Product Manzamine A Inhibits Cervical Cancer by Targeting the SIX1 Protein” (J Nat Prod, 2020)
The source made the active and inactive calls. The calls are words filed in the database; no cut-off is given here.

Assays:
SiHa [1] = test: Antiproliferative activity against human SiHa cells assessed as reduction in cell viability after 24 hrs by CellTiter-Glo assay; format: functional, cell-based
Procedure, shortened: (§1)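 ATP-based luminescent viability readout. Cells were grown in DMEM with 10% FBS, 2 mM L-glutamine and penicillin-streptomycin at 37 °C, 5% CO2. 2 × 10^4 cells/well were seeded, then exposed the next day to 0–40 μM for 24, 48 or 72 h. % viability = 100 × treated/control. IC50 was fitted from a sigmoid dose-response curve. Run at least three times in quadruplicate; mean ± SEM.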

C-33-A [2] = test: Antiproliferative activity against human C33A cells assessed as reduction in cell viability after 48 hrs by CellTiter-Glo assay; format: functional, cell-based; procedure, shortened: as §1
SiHa [3] = test: Antiproliferative activity against human SiHa cells assessed as reduction in cell viability after 72 hrs by CellTiter-Glo assay; format: functional, cell-based; procedure, shortened: as §1
C-33-A [4] = test: Cell cycle arrest in human C33A cells assessed as accumulation at G2/M phase at 4 uM after 72 hrs by propidium iodide staining based flow cytometric analysis (reference value: 25.2%); format: functional
Procedure, shortened: (§2)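 Cells in DMEM/10% FBS at 37 °C, 5% CO2 were given 4 μM for 24, 48 or 72 h, with DMSO as control. After trypsinization they were fixed in chilled 70% ethanol on ice for 30 min, treated with RNase A (1 mg/mL) for 30 min at room temperature, and stained with PI (20 μg/mL). At least 10 000 events were read by flow cytometry to give sub-G1, G0/G1, S and G2/M fractions; mean ± SEM.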

SiHa [5] = test: Cell cycle arrest in human SiHa cells assessed as accumulation at G2/M phase at 4 uM after 48 hrs by propidium iodide staining based flow cytometric analysis (reference value: 14.7%); format: functional
Procedure, shortened: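 Cells in DMEM with 10% FBS, 2 mM L-glutamine, pen-strep, 37 °C, 5% CO2; seeded and left overnight, then treated at 4 μM with DMSO as control. Harvested by trypsin at 24, 48 or 72 h, fixed in chilled 70% ethanol 30 min on ice, RNase A (1 mg/mL) 30 min at room temperature, PI (20 μg/mL). Flow cytometry, ≥10 000 events, G0/G1, S, G2/M fractions; mean ± SEM.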

HeLa [6] = test: Cell cycle arrest in human HeLa cells assessed as accumulation at G2/M phase at 4 uM after 72 hrs by propidium iodide staining based flow cytometric analysis (reference value: 12.6%); format: functional; procedure, shortened: as §2
Ca-Ski [7] = test: Cell cycle arrest in human CaSki cells assessed as accumulation at G2/M phase at 4 uM after 24 hrs by propidium iodide staining based flow cytometric analysis (reference value: 27.4%); format: functional; procedure, shortened: as §2
Ca-Ski [8] = test: Cell cycle arrest in human CaSki cells assessed as accumulation at G0/G1 phase at 4 uM after 72 hrs by propidium iodide staining based flow cytometric analysis (reference value: 77.6%); format: functional
C-33-A [9] = test: Induction of apoptosis in human C33A cells assessed as viable cells at 4 uM after 24 hrs by Annexin V-FITC/PI double staining based flow cytometric analysis (reference value: 93.3%); format: functional; conditions: read-out: Activity
SiHa [10] = test: Induction of apoptosis in human SiHa cells assessed as late apoptotic cells at 4 uM after 48 hrs by Annexin V-FITC/PI double staining based flow cytometric analysis (reference value: 2.3%); format: functional
HeLa [11] = test: Induction of apoptosis in human HeLa cells assessed as viable cells at 4 uM after 24 hrs by Annexin V-FITC/PI double staining based flow cytometric analysis (reference value: 85.2%); format: functional; conditions: read-out: Activity
HeLa [12] = test: Induction of apoptosis in human HeLa cells assessed as viable cells at 4 uM after 48 hrs by Annexin V-FITC/PI double staining based flow cytometric analysis (reference value: 80.7%); format: functional; conditions: read-out: Activity
HeLa [13] = test: Induction of apoptosis in human HeLa cells assessed as early apoptotic cells at 4 uM after 48 hrs by Annexin V-FITC/PI double staining based flow cytometric analysis (reference value: 10.7%); format: functional
Ca-Ski [14] = test: Cell cycle arrest in human CaSki cells assessed as decrease in accumulation at S phase at 4 uM incubated up to 72 hrs by propidium iodide staining based flow cytometric analysis; format: functional; procedure, shortened: as §2
C-33-A [15] = test: Induction of apoptosis in human C33A cells assessed as apoptotic cells at 4 uM after 48 hrs by Annexin V-FITC/PI double staining based flow cytometric analysis (reference value: 17.3%); format: functional
C-33-A [16] = test: Cell cycle arrest in human C33A cells assessed as increase in p21 protein expression at 2 to 4 uM after 48 hr by Western lot analysis; format: functional, cell-based
Procedure, shortened: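 Western blot. 1 × 10^6 cells were seeded per 100 mm dish and exposed the next day to 2 or 4 μM for 48 h. Cells were trypsinized and lysed in RIPA buffer with protease inhibitors. Equal protein was run on SDS-PAGE and transferred to PVDF, which was blocked in 5% milk/TBST. Anti-p53 and anti-p21 (also GAPDH) were used at 1:500 and HRP secondary at 1:2000; chemiluminescent detection.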

[17] = target: T1, Homeobox protein SIX1 (Homo sapiens) (UniProt Q15475); test: Inhibition of SIX1 in human HeLa cells at 2 to 4 uM after 48 hrs by Western blot analysis; format: cell-based
T1 sequence (whole entry): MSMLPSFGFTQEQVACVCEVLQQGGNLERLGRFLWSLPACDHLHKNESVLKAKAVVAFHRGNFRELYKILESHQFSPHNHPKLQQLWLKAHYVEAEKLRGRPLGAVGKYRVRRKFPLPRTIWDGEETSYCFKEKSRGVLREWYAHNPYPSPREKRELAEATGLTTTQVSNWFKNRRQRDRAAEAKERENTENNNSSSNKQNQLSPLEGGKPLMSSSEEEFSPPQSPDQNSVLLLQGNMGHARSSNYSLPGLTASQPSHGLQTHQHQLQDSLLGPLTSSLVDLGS
Procedure, shortened: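 Cells were seeded at 1 × 10^6 per 100 mm dish and treated next day with 2 or 4 μM for 48 h. They were trypsinised, PBS-washed and lysed in RIPA with protease inhibitors. Equal protein was run on SDS-PAGE and transferred to PVDF. Primary antibodies were used at 1:500, with BSA 3% for blocking and antibodies for CK2α, Rb and pRb, otherwise 5% milk in TBST. HRP secondary at 1:2000, chemiluminescence detection.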

[18] = target: Casein kinase II subunit alpha (Homo sapiens) (UniProt P68400); test: Potency index, ratio for inhibition activity of apigenin to test compound for inhibition of CK2alpha in human HeLa cells after 48 hrs by Western blot analysis; format: cell-based
Chain of Casein kinase II subunit alpha (Homo sapiens) (P68400 whole entry, looked up): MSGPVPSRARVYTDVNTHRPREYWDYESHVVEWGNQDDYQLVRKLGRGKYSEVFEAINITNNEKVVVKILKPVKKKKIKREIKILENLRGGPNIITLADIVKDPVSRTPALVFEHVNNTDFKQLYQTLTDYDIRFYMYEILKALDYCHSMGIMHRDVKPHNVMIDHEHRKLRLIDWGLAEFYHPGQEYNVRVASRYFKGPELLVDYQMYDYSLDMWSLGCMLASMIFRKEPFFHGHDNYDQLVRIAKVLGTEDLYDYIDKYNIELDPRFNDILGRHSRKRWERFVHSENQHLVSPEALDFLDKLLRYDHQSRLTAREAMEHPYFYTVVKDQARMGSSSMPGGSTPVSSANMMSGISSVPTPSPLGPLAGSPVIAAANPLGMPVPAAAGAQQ
Procedure, shortened: (§3)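 Cells plated at 1 × 10^6 per 100 mm dish and treated next day for 48 h with test compound (2 or 4 μM) or apigenin (10, 20 or 40 μM). RIPA lysates with protease inhibitors; equal protein loaded for SDS-PAGE, then PVDF transfer. Blocked in 5% milk/TBST (3% BSA for CK2α); anti-SIX1 or anti-CK2α 1:500, HRP secondary 1:2000; chemiluminescent detection.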

[19] = target: T1, Homeobox protein SIX1 (Homo sapiens); test: Potency index, ratio for inhibition activity of apigenin to test compound for inhibition of SIX1 in human HeLa cells after 48 hrs by Western blot analysis; format: cell-based; procedure, shortened: as §3
[20] = target: T1, Homeobox protein SIX1 (Homo sapiens); test: Potency index, ratio for inhibition activity of apigenin to test compound for inhibition of SIX1 in human C33A cells after 48 hrs by Western blot analysis; format: cell-based; conditions: C-33-A; procedure, shortened: as §3

O[C@]12C=C(c3nccc4c3[nH]c3ccccc34)[C@@H]3CCN(CCCC/C=C\CC1)C[C@@]31C[C@@H]3/C=C\CCCCN3[C@H]12 [MANZAMINE A]
IC50 (SiHa [1]): 19.9 µM
IC50 (C-33-A [2]): 2.1 µM
IC50 (SiHa [3]): 4.1 µM
Activity (C-33-A [4]): 19.3%
Activity (SiHa [5]): 8.2%
Activity (HeLa [6]): 16.2%
Activity (Ca-Ski [7]): 15.2%
Activity (Ca-Ski [8]): 81.7%
viability at 4 µM (C-33-A [9]): 72.7%
Activity (SiHa [10]): 4.2%
viability at 4 µM (HeLa [11]): 81.7%
viability at 4 µM (HeLa [12]): 24.1%
Activity (HeLa [13]): 59%
Activity (Ca-Ski [14]): Active
Activity (C-33-A [15]): 36.5%
Activity (C-33-A [16]): inactive
inhibition [17]: Active
Ratio [18]: 10
Ratio [19]: 10
Ratio [20]: 10
